ChEMBL document CHEMBL4145471, “New 1,5 and 2,5-disubstituted tetrazoles-dependent activity towards surface barrier of Candida albicans” (Eur J Med Chem, 2018)

Experiments:
Type in all cases: functional
Candida albicans [1] = experiment: Antifungal activity against Candida albicans ATCC 90028 at 2 ug/ml after 48 hrs relative to control
How it was run: (§1)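 Planktonic broth microdilution per M27-A3 in MOPS-buffered RPMI 1640 (pH 7.0), final inoculum 1.8×10^3 cells/mL, compounds 0.0313–16 µg/mL from 1600 µg/mL stocks in ethanol or DMSO. Incubated at 35°C without agitation; OD405 read at 18 and 48 h. % inhibition was derived from test, sterility (no inoculum) and solvent growth-control wells. Amphotericin B at 0.5 µg/mL served as the 100% control.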

Candida albicans [2] = experiment: Antifungal activity against Candida albicans ATCC 90028 at 0.125 ug/ml after 48 hrs relative to control; how it was run: as §1
Candida albicans [3] = experiment: Antifungal activity against Candida albicans ATCC 90028 at 0.0313 ug/ml after 18 hrs relative to control
Candida albicans [4] = experiment: Antifungal activity against Candida albicans ATCC 90028 at 0.0313 ug/ml after 48 hrs relative to control
Candida albicans [5] = experiment: Antifungal activity against Candida albicans ATCC 90028 at 8 ug/ml after 18 hrs relative to control; how it was run: as §1
Candida albicans [6] = experiment: Antifungal activity against Candida albicans ATCC 90028 at 1 ug/ml after 48 hrs relative to control; how it was run: as §1
Candida albicans [7] = experiment: Antifungal activity against Candida albicans ATCC 90028 at 4 ug/ml after 18 hrs relative to control; how it was run: as §1
Candida albicans [8] = experiment: Antifungal activity against Candida albicans ATCC 90028 at 16 ug/ml after 18 hrs relative to control; how it was run: as §1
Candida albicans [9] = experiment: Antifungal activity against Candida albicans ATCC 90028 at 0.25 ug/ml after 18 hrs relative to control
How it was run: (§2)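 Fluconazole (water stock, diluted in RPMI 1640) tested by CLSI M27-A3 broth microdilution against C. albicans ATCC 90028. Inoculum 1.8×10^3 cells/mL in RPMI 1640 buffered with MOPS, pH 7.0. Incubation at 35°C without agitation, read at 18 and 48 h. Growth by OD405 and visually; inhibition % calculated against solvent growth-control wells after subtracting sterility-control wells.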

Candida albicans [10] = experiment: Antifungal activity against Candida albicans ATCC 90028 at 4 ug/ml after 48 hrs relative to control; how it was run: as §1
Candida albicans [11] = experiment: Antifungal activity against Candida albicans ATCC 90028 at 8 ug/ml after 48 hrs relative to control; how it was run: as §1
Candida albicans [12] = experiment: Antifungal activity against Candida albicans ATCC 90028 at 0.5 ug/ml after 48 hrs relative to control; how it was run: as §1
Candida albicans [13] = experiment: Fungicidal activity against Candida albicans ATCC 90028 at 16 ug/ml after 48 hrs by M27-A3 microdilution method
How it was run: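 After 48 h at 35°C in M27-A3 microdilution plates (compound at 16 µg/mL), 50 µL aliquots from treated and solvent-control wells were diluted 10^4 in PBS and plated on drug-free Sabouraud dextrose agar, then incubated 48 h at 35°C. Reduction R = lg CFU/mL control − lg CFU/mL treated; R ≥ 3 defined as fungicidal.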

Candida albicans [14] = experiment: Antifungal activity against Candida albicans ATCC 90028 at 0.0625 ug/ml after 48 hrs relative to control; how it was run: as §1
Candida albicans [15] = experiment: Antifungal activity against Candida albicans ATCC 90028 at 0.125 ug/ml after 18 hrs relative to control; how it was run: as §1
Candida albicans [16] = experiment: Antifungal activity against Candida albicans ATCC 90028 at 16 ug/ml after 48 hrs relative to control; how it was run: as §1
Candida albicans [17] = experiment: Antifungal activity against Candida albicans ATCC 90028 at 0.0625 ug/ml after 18 hrs relative to control
Candida albicans [18] = experiment: Antifungal activity against Candida albicans ATCC 90028 at 1 ug/ml after 18 hrs relative to control; how it was run: as §1
Candida albicans [19] = experiment: Antifungal activity against Candida albicans ATCC 90028 at 2 ug/ml after 18 hrs relative to control; how it was run: as §1
Candida albicans [20] = experiment: Antifungal activity against Candida albicans ATCC 90028 at 0.25 ug/ml after 48 hrs relative to control; how it was run: as §2
Candida albicans [21] = experiment: Antifungal activity against Candida albicans ATCC 90028 at 0.5 ug/ml after 18 hrs relative to control; how it was run: as §1

Row | SMILES | Activity (Candida albicans [1]) [%] | Activity (Candida albicans [2]) [%] | Activity (Candida albicans [3]) [%] | Activity (Candida albicans [4]) [%] | Activity (Candida albicans [5]) [%] | Activity (Candida albicans [6]) [%] | Activity (Candida albicans [7]) [%] | Activity (Candida albicans [8]) [%] | Activity (Candida albicans [9]) [%] | Activity (Candida albicans [10]) [%] | Activity (Candida albicans [11]) [%] | Activity (Candida albicans [12]) [%] | Activity (Candida albicans [13]) [log10CFU/ml] | Activity (Candida albicans [14]) [%] | Activity (Candida albicans [15]) [%] | Activity (Candida albicans [16]) [%] | Activity (Candida albicans [17]) [%] | Activity (Candida albicans [18]) [%] | Activity (Candida albicans [19]) [%] | Activity (Candida albicans [20]) [%] | further results
1 | CCOC(=O)CCn1nnnc1-c1ccc(C)cc1 | 97.05 | 98.94 | 99.74 | 99.34 | 98.51 | 99.04 | 99.94 | 98.97 | 95.87 | 99.01 | 98.86 | 99.08 | -0.54 | 99.11 | 99.61 | 98.82 | 99.59 | 98.46 | 89.93 | 98.72 | Activity (Candida albicans [21]): 98.88%
2 | ClCCCn1nnc(-c2ccccc2)n1 | 99.57 | 99.19 | 99.51 | 99.38 | 99.54 | 97.6 | 99.53 | 99.36 | 98.55 | 99.29 | 99.63 | 99.16 | -0.23 | 99.76 | 99.65 | 99.22 | 99.99 | 62.02 | 99.25 | 99.16 | Activity (Candida albicans [21]): 99.1%
3 | ClCCCn1nnnc1-c1ccccc1 | 97.23 | 99.16 | 99.65 | 99.02 | 98.57 | 98.8 | 98.66 | 98.95 | 94.68 | 98.9 | 98.81 | 98.82 | -0.18 | 99.12 | 98.12 | 99.05 | 99.45 | 96.69 | 95.82 | 98.19 | Activity (Candida albicans [21]): 97.53%
4 | CCOC(=O)CCn1nnnc1-c1ccccc1 | 97.06 | 99.01 | 99.69 | 99.23 | 99.4 | 98.87 | 98.44 | 99.13 | 95.76 | 98.91 | 99.02 | 98.96 | 0.16 | 99.26 | 99.99 | 98.96 | 99.37 | 95.93 | 90.79 | 98.01 | Activity (Candida albicans [21]): 98.87%
5 | c1ccc(-c2nnn(CCCN3CCOCC3)n2)cc1 | 98.84 | 97.95 | 94.63 | 98.98 | 99.94 | 98.87 | 99.64 | 97.02 | 99.96 | 99.15 | 98.82 | 99.59 | -0.34 | 99.55 | 99.81 | 99.31 | 99.93 | 80.42 | 85.92 | 99.13 | Activity (Candida albicans [21]): 99.52%
6 | Clc1ccc(-c2nnn(CCCN3CCOCC3)n2)cc1 | 99.61 | 98.92 | 97.92 | 99.12 | 96.3 | 99.36 | 98.1 | 100 | 99.91 | 98.97 | 98.81 | 99.32 | 0.34 | 99.28 | 99.95 | 99.35 | 100 | 98.79 | 98.31 | 99.24 | Activity (Candida albicans [21]): 92.34%
7 | CCOC(=O)CCn1nnc(-c2ccccc2Cl)n1 | 99.41 | 98.82 | 97.51 | 99.27 | 99.23 | 98.86 | 100 | 100 | 99.86 | 99.05 | 98.84 | 98.84 | 0.19 | 98.78 | 99.97 | 98.83 | 99.86 | 99.38 | 99.98 | 99.09 | Activity (Candida albicans [21]): 96.86%
8 | CCOC(=O)CCn1nnc(-c2ccc(Cl)cc2)n1 | 99.12 | 98.85 | 99.32 | 99.14 | 97.97 | 98.78 | 99.85 | 100 | 99.95 | 99.07 | 98.86 | 99 | 0.29 | 98.8 | 99.92 | 98.78 | 99.88 | 84.36 | 99.74 | 98.87 | Activity (Candida albicans [21]): 98.32%
9 | ClCCCn1nnc(-c2ccc(Cl)cc2)n1 | 99.24 | 98.9 | 96.23 | 99 | 98.47 | 99.1 | 99.02 | 100 | 99.99 | 98.93 | 98.75 | 98.74 | 0.26 | 98.83 | 99.94 | 98.74 | 99.94 | 91.33 | 99.22 | 99.04 | Activity (Candida albicans [21]): 96.41%
10 | CCOC(=O)CCn1nnnc1-c1ccccc1Cl | 99.07 | 99.24 | 99.33 | 99.2 | 99.99 | 99.17 | 99.9 | 99.55 | 99.78 | 99.25 | 99.17 | 99.06 | -0.01 | 99.19 | 99.93 | 99.28 | 99.98 | 87.68 | 92.75 | 99.02 | Activity (Candida albicans [21]): 97.11%
11 | Cc1ccc(-c2nnn(CCCCl)n2)cc1 | 98.87 | 98.92 | 98.95 | 98.94 | 99.06 | 98.65 | 99.63 | 98.46 | 99.45 | 98.84 | 99.08 | 98.95 | 0.65 | 99.12 | 98.66 | 98.26 | 99.06 | 99.6 | 98.39 | 98.79 | Activity (Candida albicans [21]): 97.59%
